Compound activity from PubChem.
KCNQ1 pot: potentiators or activators of KCNQ1 channel, primary screen, cell-based, thallium flux, high-throughput. Potassium voltage-gated channel subfamily KQT member 1 (Homo sapiens), P51787. 0.35% of 310,000 active. CHO-K1 KCNQ1, thallium flux FluxOR fluorescence; active compounds read high. B-score at 10 µM;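 active = fluorescence ratio B-score, a plate-corrected score, at least three library SD, with initial intensity B-score within 5 SD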
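assay system = KCNQ1-transfected CHO-K1 cells | medium = assay buffer with matched DMSO | probe or stimulus = depolarizing K+/Tl+ stimulus, K2SO4 and Tl2SO4 each 12.5 mM in 5x stock | dosing = single dose | incubation = dye 90 min, compound 20 min, room temperature | detection = kinetic FluxOR fluorescence, 10 s baseline plus 110 s post-stimulus | evaluation = ratio B score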
KCNQ1 block: inhibitors of human KCNQ1 channel, primary screen, cell-based, thallium flux, high-throughput; Potassium voltage-gated channel subfamily KQT member 1 (Homo sapiens), P51787; AID 2642, 2010; CHO-K1 KCNQ1, FluxOR thallium flux fluorescence; active compounds read high; 1.3% of 310,000 active; B-score at 10 µM;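 active = compounds whose thallium flux B-score, printed positive for inhibition, exceeds three library SD while starting fluorescence stays within three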;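 also: channel opened by potassium depolarization with thallium stimulus after 20 min compound exposure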
AI-2 QS modul: Vibrio harveyi AI-2 quorum sensing modulators, primary screen, JMH597 strain, luminescence/OD600 ratio | AID 2094, 2009 | activity change, % at 7.5 µM | 0.4% of 300,000 active | Vibrio harveyi JMH597 AI-2 luminescence/OD600 ratio, 9 h; active compounds read low; strain lacks LuxN and CqsS sensors; 0 = neutral-control median; in the data active = activity change below about -75%, passing the limit was not always enough; inconclusive = no clear call, values can overlap the other calls;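 also: luminescence divided by OD600 gain over 9 h not by final OD600 alone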
SUMO Mot1 rescue: yeast Mot1-301 growth rescue at high temperature, primary screen, SUMOylation pathway inhibitor project, S. cerevisiae, ATP luminescence, 38.5C; S. cerevisiae Mot1-301 growth rescue; percent above DMSO median, 100 means doubled; growth rescue, % at 18.8 µM; 1% of 320,000 active; AID 2716, 2010;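 active = every valid replicate shows activation above 250% relative to neutral control wells; inactive = the rest, any valid replicate at or below 250%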;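 also: OY570 slx delta 5 strain wells were the positive control but not used for scaling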
KCC2 mod: KCC2 cotransporter modulators, thallium flux, primary screen, cell-based, HEK293 KCC2, FluoZin-2 fluorescence, MLSMR. Solute carrier family 12 member 5 (Homo sapiens), Q9H2X9. B-score of Tl+ flux slope (higher = more flux/activation; lower = inhibition) at 10 µM. KCC2 cells, thallium flux FluoZin-2 fluorescence. 2.2% of 190,000 active;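 active = thallium flux slope and its plate-corrected score both differing from the plate sample mean at a set confidence after two filtering rounds, in either direction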;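 also: slope of fluorescence scaled to starting intensity during 10 to 20 s after thallium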
Target sequence (Q9H2X9 whole entry, looked up): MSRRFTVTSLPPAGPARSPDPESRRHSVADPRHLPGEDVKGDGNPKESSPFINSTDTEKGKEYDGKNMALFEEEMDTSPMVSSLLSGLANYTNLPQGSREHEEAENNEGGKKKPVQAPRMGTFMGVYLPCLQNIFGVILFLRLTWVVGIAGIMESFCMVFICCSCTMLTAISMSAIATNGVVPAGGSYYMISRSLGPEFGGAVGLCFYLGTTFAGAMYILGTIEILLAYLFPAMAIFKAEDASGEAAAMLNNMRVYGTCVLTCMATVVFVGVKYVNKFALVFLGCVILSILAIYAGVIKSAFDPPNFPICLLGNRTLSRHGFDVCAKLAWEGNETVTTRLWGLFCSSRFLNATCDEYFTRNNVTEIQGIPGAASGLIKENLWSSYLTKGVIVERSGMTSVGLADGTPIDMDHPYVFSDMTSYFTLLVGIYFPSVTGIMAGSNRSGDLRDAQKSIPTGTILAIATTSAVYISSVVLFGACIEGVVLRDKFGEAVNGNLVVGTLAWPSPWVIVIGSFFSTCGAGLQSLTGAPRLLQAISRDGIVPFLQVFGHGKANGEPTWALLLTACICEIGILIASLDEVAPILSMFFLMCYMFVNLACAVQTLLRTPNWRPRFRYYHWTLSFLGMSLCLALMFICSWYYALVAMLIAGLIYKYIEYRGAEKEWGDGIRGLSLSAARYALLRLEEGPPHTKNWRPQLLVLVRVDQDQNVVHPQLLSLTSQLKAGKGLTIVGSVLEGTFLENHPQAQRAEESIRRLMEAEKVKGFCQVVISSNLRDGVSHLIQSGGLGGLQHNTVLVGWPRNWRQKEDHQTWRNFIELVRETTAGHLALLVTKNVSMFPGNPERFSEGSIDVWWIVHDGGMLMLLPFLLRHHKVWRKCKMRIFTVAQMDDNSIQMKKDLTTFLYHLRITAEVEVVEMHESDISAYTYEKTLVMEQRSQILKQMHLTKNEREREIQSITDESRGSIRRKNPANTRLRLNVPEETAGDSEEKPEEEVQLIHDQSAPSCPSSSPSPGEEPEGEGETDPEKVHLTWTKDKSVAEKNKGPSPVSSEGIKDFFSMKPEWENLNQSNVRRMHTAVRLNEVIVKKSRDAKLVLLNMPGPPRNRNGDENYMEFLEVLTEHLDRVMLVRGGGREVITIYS
hERG protect: hERG rescue from dofetilide block, primary screen, cell-based, CHO-hERG, FluxOR thallium flux, dofetilide IC70; 0.51% of 310,000 active; activation (rescue from dofetilide block), less the hit threshold, % at 10 µM; dofetilide IC70 present; Voltage-gated inwardly rectifying potassium channel KCNH2 (Homo sapiens), Q12809;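 active = activation above the mean of controls blocked by dofetilide plus 5 SD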;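 also: thallium influx through hERG after potassium depolarization seen as dye fluorescence rise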
* marks the source's active call; other numbers are inactive results; i = inactive; ? = inconclusive; · = not tested or not shown; + = active, no number. In the library only some 4.2% were active in any assay of this set; here they are far more common.

SMILES	KCNQ1 pot	KCNQ1 block	AI-2 QS modul	SUMO Mot1 rescue	KCC2 mod	hERG protect
CC[C@H](C)/C=C(C)/C=C/C(=O)Cc1cc(O)c(C)c(O)c1C=O	i	11*	49	155	-0.14	-14
COc1cccc(-c2nc(NCc3ccccc3)c3ccccc3n2)c1O	i	i	-1	7	·	-10
O=C(NC(=S)N1CCCCCC1)c1ccccc1	i	i	12	4	·	5.8*
CCN1/C(=C/C=C/C=C/c2sc3ccccc3[n+]2CC)Sc2ccccc21	i	17*	?	-25	-0.96	-42
Fc1cccc(C2CCCCN2Cc2nc(C3CC3)no2)c1 (stereo not drawn)	i	i	26	-4	-0.99	-17
CN(C)CCCN(Cc1ccccc1)C(=S)Nc1ccc(SC(F)F)cc1	i	i	9	48	1	-10
Cc1ccccc1-n1nc(C(=O)c2cccs2)cc(-c2nc3ccccc3[nH]2)c1=N	i	6*	23	8	0.09	-17
Cc1ccc(-c2cc(C(=O)Nc3cc(C)ccc3O)no2)cc1	i	i	-15	-2	·	-8
O=C(NC1CC1)C1CCC(=O)N1C1CCCC1 (stereo not drawn)	i	i	24	-20	0.14	5.2*
CC1=C(C(=O)Nc2ccc(C)cc2C)C(c2ccc(Cl)cc2)n2nc(C(=O)OC(C)C)nc2N1 (stereo not drawn)	i	i	43	655*	0.43	-3
CC(=O)c1ccc(NC(=O)CSc2ccc(-c3ccc(-n4cccn4)cc3)nn2)cc1	i	i	12	-16	·	-16
O=c1c(O)c(-c2cccs2)oc2ccc(Cl)cc12	72*	i	32	26	0.24	35*
COc1ccc(NC(=S)N/N=C/c2cccn2Cc2ccccc2F)cc1	i	i	0	-4	0.99	-6
CC(=O)c1c(C)[nH]c(C(=O)CN2CCN(S(=O)(=O)c3ccccc3F)CC2)c1C	·	·	·	-7	·	·
COc1ccc(/C=N/NC(=O)c2cccc([N+](=O)[O-])c2)cc1O	i	i	35	-11	0.96	-7
COc1ccc(-n2nc(C(=O)c3cccs3)cc(-c3nc4ccccc4[nH]3)c2=N)cc1	i	i	16	17	0.21	-11
Fc1ccc(CSc2nncn2NCc2ccccc2)cc1	i	i	-14	-7	-1.7	-5
O=C(NC(=S)N1CCCCCC1)c1ccc(Cl)cc1Cl	21*	i	20	-10	88*	7.0*
CCS(=O)(=O)c1ccc(O)c(NC(=O)/C=C/c2ccc(Cl)cc2)c1	i	i	-83*	259	-0.38	-9
COc1cccc(OC)c1OCCN1CCN(C(c2ccccc2)c2ccccc2)CC1	i	i	31	15	·	-14
Cn1c(-c2ccc3c(c2)OCO3)cnc1NCc1ccccc1	i	i	1	-1	0.63	-22
Cc1ccc(C(=O)C[n+]2cc(-c3ccc(C)cc3)n3c2CCCCC3)cc1	i	14*	28	-13	0.014	-24
CN=C1S/C(=C\c2ccc(N3CCCC3)c(F)c2)C(=O)N1C	i	11*	21	17	2	-8
Cn1c(COc2ccccc2O)[n+](C)c2ccccc21	i	i	-4	-6	·	-2
CN(C)Cc1c(O)ccc2cc(-c3nc4ccccc4n3C)c(=O)oc12	i	i	-12	-11	·	-17
SMILES	KCNQ1 pot	KCNQ1 block	AI-2 QS modul	SUMO Mot1 rescue	KCC2 mod	hERG protect
O=C1C=C(c2ccc(OC(F)(F)F)cc2)C[C@@H](c2ccc(Cl)cc2)C1	·	·	·	-6	·	·
COc1ccc(C[C@H]2CN3C(=NC[C@@H]3Cc3ccccc3)N2CCNC(=O)c2ccc(C)c(Br)c2)cc1	i	9*	27	-11	-1.8	-23
CCOCCc1c(O)nc(SC)[nH]c1=O	8*	i	10	1	1	0
Cc1ccc(NC(=S)NCc2cccs2)cc1	i	i	-8	11	-1.7	-7
CCOC(=O)COc1cc(N2C(=O)CSCC2=O)c(Cl)cc1Cl	i	i	5	-7	-0.18	2
COC(=O)c1c(C)nc(C)c(C(=O)OC)c1-c1cccs1	i	i	21	·	-0.64	8.1*
O=S1(=O)Nc2c(ccc3cccnc23)-c2ccccc21	i	i	?	+	4.1*	-5
Oc1ccc(Oc2ccc(Oc3ccc(O)cc3)cc2)cc1	i	13*	39	271	·	-9
COc1ccc(C2CC(c3ccccc3)Nc3nc(NC(=O)c4cccs4)nn32)cc1 (stereo not drawn)	i	i	8	-4	-0.055	-10
C#CCN(C(=O)c1ccc(OC2CCN(Cc3ccccn3)CC2)cc1)C1CCCCC1	i	i	14	21	·	-9
O=C(CSc1nc2ccccc2n1CCc1ccccc1)c1ccc(O)c(O)c1	·	·	·	·	7.8*	·
CSc1nc2c(c(=O)[nH]1)C(c1ccccc1Cl)CC(=O)N2 (stereo not drawn)	i	i	11	-6	-0.54	9.7*
Cc1ccc(NC(=O)C2CCN(S(=O)(=O)c3c(C)nn(C)c3C)CC2)c(Cl)c1	i	i	13	-8	·	-8
Cc1ccc2nc(NC(=O)C3CCN(S(=O)(=O)c4cc([N+](=O)[O-])ccc4Cl)CC3)sc2c1	i	9*	11	5	0.55	-7
CC(C)CCN1CCN(Cc2nc(-c3ccc(F)cc3)cs2)CC1CCO (stereo not drawn)	i	i	13	24	·	7.1*
O=[N+]([O-])c1ccc(C2=NN(c3ccccc3)C(c3ccco3)C2)cc1 (stereo not drawn)	i	8*	-5	·	1	-31
CCc1c(C(=O)O)[nH]c2ccc(Br)cc12	i	i	14	10	-0.48	-3
Cc1cccc(-n2ccnc2CN2CCC(CO)(Cc3ccccc3)CC2)c1	i	i	27	643*	-1.4	-16
Cc1cc(C)c2[nH]c(C(=O)Nc3ccc(F)cc3Br)cc2c1	i	i	26	2	·	0
